Data set [1] deals with Ribosomal protein S6 kinase alpha-1 (Homo sapiens) (UniProt Q15418). Description: Inhibition of RSK1 domain1 in human SKCO1 cells at 1 uM after 4 hrs using biotin labeled LTDFGLSKEAIDHEKK probe by mass-spectrometric analysis relative to control. The data set is classed as cell-based. The method, boiled down:
(§1)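 Live SK-CO-1 cells exposed to compound at 1 μM or DMSO for 4 h (KiNativ). Lysates then labeled with lysine-reactive ATP/ADP-biotin probe, and probe-labeled kinase peptides quantified by mass spectrometry. Percent inhibition of probe-dependent recovery calculated relative to DMSO-treated cells.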

Data set [2] has as its target T1, EKC/KEOPS complex subunit TP53RK (Homo sapiens) (UniProt Q96S44).
T1 sequence (whole entry): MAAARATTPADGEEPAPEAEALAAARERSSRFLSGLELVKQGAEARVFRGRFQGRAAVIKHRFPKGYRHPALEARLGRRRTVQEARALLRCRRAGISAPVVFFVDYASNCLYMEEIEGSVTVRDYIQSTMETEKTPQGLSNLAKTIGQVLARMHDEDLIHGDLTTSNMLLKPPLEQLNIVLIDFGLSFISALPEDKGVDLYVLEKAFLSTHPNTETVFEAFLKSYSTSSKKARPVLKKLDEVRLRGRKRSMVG
Description: Inhibition of PRPK in human SKCO1 cells at 1 uM after 4 hrs using biotin labeled FLSGLELVKQGAEAR probe by mass-spectrometric analysis relative to control. Format: cell-based. The method, boiled down:
as §1

In data set [3] the target is STE20-like serine/threonine-protein kinase SLK (Homo sapiens) (UniProt Q9H2G2). The data set can be described thus: Inhibition of SLK in human SKCO1 cells at 1 uM after 4 hrs using biotin labeled DLKAGNILFTLDGDIK probe by mass-spectrometric analysis relative to control.
STE20-like serine/threonine-protein kinase SLK (Homo sapiens), sequence (Q9H2G2 whole entry, looked up): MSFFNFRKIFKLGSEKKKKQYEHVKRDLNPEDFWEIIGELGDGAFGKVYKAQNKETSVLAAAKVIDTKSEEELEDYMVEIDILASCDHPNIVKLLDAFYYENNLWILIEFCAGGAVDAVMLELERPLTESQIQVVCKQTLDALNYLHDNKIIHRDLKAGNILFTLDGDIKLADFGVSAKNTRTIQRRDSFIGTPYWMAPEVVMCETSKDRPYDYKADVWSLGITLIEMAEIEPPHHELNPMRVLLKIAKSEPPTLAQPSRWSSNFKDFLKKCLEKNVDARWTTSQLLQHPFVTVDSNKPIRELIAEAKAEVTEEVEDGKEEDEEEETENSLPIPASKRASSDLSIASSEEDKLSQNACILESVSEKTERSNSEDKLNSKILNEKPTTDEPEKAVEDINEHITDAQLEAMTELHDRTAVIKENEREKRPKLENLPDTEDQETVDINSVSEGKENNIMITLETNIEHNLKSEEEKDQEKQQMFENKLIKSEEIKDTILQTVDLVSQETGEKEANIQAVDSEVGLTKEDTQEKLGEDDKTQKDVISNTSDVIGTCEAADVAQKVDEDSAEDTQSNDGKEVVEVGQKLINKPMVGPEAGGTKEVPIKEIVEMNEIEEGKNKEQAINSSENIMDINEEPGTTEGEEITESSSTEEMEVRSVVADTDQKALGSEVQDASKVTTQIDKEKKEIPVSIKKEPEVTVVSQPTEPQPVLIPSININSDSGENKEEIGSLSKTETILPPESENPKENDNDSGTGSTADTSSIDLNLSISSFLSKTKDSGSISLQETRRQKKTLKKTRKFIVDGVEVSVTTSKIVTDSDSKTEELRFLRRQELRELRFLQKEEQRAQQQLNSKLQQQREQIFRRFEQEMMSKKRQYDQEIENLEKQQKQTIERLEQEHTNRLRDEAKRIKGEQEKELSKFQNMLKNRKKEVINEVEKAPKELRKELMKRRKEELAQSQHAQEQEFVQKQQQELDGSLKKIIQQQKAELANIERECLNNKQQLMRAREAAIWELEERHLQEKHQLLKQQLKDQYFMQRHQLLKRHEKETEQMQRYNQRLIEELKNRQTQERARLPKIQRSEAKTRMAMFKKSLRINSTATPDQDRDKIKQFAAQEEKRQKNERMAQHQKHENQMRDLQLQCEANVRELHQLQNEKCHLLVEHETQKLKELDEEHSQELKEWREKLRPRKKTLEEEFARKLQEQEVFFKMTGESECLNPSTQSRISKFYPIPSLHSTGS
Data set [4] concerns the target Serine/threonine-protein kinase PRP4 homolog (Homo sapiens) (UniProt Q13523). The data set can be described thus: Inhibition of PRP4 in human SKCO1 cells at 1 uM after 4 hrs using biotin labeled CNILHADIKPDNILVNESK probe by mass-spectrometric analysis relative to control. Format: cell-based. A digest of the protocol: as §1
Data set [5] deals with Epidermal growth factor receptor (Homo sapiens) (UniProt P00533). Description: Inhibition of EGFR in human SKCO1 cells at 1 uM after 4 hrs using biotin labeled IPVAIKELR probe by mass-spectrometric analysis relative to control. The data set is classed as cell-based.
Epidermal growth factor receptor (Homo sapiens), sequence (P00533 whole entry): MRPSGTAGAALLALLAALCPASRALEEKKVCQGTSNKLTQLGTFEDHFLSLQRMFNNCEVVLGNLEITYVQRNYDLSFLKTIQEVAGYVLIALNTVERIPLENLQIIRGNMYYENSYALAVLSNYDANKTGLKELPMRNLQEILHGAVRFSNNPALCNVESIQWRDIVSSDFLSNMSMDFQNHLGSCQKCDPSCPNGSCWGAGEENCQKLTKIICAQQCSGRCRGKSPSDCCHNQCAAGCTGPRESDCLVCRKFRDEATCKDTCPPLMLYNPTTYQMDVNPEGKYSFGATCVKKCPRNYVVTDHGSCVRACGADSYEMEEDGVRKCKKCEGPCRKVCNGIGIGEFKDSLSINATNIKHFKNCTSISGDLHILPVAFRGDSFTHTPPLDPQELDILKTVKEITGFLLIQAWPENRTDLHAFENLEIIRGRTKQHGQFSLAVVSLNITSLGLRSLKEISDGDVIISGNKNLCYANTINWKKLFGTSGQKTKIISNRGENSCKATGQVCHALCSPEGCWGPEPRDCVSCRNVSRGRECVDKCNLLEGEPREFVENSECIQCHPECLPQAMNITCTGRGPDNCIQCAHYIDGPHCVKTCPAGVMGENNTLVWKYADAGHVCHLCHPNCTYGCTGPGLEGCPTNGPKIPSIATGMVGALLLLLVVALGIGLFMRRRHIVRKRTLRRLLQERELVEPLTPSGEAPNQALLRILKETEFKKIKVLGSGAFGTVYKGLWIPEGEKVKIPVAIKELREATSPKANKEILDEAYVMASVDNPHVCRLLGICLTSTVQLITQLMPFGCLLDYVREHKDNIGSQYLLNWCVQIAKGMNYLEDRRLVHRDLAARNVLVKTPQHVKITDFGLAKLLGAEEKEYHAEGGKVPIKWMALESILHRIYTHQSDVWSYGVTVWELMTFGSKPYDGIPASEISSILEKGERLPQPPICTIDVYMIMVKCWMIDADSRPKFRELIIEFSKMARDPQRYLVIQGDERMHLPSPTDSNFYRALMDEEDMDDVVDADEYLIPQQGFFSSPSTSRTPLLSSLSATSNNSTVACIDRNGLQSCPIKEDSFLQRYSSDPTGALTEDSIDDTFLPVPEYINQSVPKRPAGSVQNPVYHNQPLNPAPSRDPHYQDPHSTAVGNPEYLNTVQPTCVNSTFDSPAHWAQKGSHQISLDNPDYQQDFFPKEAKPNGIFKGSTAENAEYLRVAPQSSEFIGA
Data set [6] addresses T2, Mitogen-activated protein kinase kinase kinase 7 (Homo sapiens) (UniProt O43318).
T2 sequence (whole entry): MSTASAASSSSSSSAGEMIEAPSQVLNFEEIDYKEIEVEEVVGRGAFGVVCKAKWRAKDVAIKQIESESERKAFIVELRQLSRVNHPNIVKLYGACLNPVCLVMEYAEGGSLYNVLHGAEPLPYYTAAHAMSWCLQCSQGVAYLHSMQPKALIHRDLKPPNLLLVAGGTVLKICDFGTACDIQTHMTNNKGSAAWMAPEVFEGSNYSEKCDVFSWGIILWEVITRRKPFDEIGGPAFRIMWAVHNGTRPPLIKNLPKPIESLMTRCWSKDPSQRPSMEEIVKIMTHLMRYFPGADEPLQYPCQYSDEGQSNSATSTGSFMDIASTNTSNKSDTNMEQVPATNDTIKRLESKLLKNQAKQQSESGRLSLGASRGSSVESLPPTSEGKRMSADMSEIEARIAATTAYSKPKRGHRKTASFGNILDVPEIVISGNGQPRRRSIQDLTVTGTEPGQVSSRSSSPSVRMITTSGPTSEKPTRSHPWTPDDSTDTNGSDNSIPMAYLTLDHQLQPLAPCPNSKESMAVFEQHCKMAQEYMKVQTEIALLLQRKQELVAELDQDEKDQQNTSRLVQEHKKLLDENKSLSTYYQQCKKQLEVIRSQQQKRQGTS
The note with it: 1 uM.

Data set [7] deals with Tyrosine-protein kinase Fes/Fps (Homo sapiens) (UniProt P07332). The data set can be described thus: Inhibition of FES in human SKCO1 cells at 1 uM after 4 hrs using biotin labeled LRADNTLVAVKSCR probe by mass-spectrometric analysis relative to control. The data set is classed as cell-based.
A short description of data set [8]: Increase in secretion of basic-FGF in TNFalpha activated RA patient-derived synovial fibroblasts at 0.6 to 3 uM preincubated for 3 hrs followed by TNFalpha stimulation measured after 18 hrs by sandwich immunoassay. The note with it: human. A digest of the protocol:
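Primary RA patient synovial fibroblasts (donor RA2159) were seeded at 1000 cells/well, grown about 24 h, then starved overnight and again about 4 h in basal medium with 0.1% BSA. Cells were pre-incubated 3 h with inhibitor (0.6 or 3 μM) or DMSO, then stimulated 18 h with 10 ng/mL TNFα. Paired wells were pooled, in biological duplicate. Pooled supernatants were diluted 1:3 and read on Luminex bead sandwich immunoassays, with mock-medium background and spiked-ligand controls.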

Data set [9] addresses Dual specificity mitogen-activated protein kinase kinase 1 (Homo sapiens) (UniProt Q02750). The data set can be described thus: Inhibition of MAP2K1 in human SKCO1 cells at 1 uM after 4 hrs using biotin labeled IMHRDVKPSNILVNSR probe by mass-spectrometric analysis relative to control. Format: cell-based. A digest of the protocol: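 Live SK-CO-1 cells treated 4 h at 1 μM (DMSO control); cells lysed and lysates labeled with lysine-reactive ATP/ADP-biotin probe (KiNativ); probe-labeled kinase peptides quantified by mass spectrometry; inhibition expressed as percent reduction in probe-dependent recovery versus DMSO-treated cells.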

Data set [10] has as its target Mitogen-activated protein kinase kinase kinase kinase 1 (Homo sapiens) (UniProt Q92918). The data set can be described thus: Inhibition of HPK1 in human SKCO1 cells at 1 uM after 4 hrs using biotin labeled DIKGANILINDAGEVR probe by mass-spectrometric analysis relative to control. The data set is classed as cell-based.
In data set [11] the target is Tyrosine-protein kinase Lyn (Homo sapiens) (UniProt P07948). Description: Inhibition of LYN in human SKCO1 cells at 1 uM after 4 hrs using biotin labeled VAVKTLKPGTMSVQAFLEEANLMK probe by mass-spectrometric analysis relative to control. The data set is classed as cell-based.
Tyrosine-protein kinase Lyn (Homo sapiens), sequence (P07948 2-512 limits assumed): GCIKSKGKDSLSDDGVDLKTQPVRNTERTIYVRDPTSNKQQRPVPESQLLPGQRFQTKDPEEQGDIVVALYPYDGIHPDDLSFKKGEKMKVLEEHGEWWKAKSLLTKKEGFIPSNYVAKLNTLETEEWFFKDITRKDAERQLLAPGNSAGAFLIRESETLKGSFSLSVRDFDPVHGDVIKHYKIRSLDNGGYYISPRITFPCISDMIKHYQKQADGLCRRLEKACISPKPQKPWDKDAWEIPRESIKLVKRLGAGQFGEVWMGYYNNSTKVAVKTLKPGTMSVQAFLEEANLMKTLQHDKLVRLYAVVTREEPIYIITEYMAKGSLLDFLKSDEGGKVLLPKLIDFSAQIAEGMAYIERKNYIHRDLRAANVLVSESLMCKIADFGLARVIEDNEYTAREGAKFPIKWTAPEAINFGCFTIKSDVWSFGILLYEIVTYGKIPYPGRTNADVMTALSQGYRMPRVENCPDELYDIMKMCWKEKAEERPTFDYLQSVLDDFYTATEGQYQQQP
The target of data set [12] is Bone morphogenetic protein receptor type-1A (Homo sapiens) (UniProt P36894). Description: Inhibition of BMPR1A in human SKCO1 cells at 1 uM after 4 hrs using biotin labeled SKNILIK probe by mass-spectrometric analysis relative to control. The data set is classed as cell-based.
Bone morphogenetic protein receptor type-1A (Homo sapiens), sequence (P36894 whole entry): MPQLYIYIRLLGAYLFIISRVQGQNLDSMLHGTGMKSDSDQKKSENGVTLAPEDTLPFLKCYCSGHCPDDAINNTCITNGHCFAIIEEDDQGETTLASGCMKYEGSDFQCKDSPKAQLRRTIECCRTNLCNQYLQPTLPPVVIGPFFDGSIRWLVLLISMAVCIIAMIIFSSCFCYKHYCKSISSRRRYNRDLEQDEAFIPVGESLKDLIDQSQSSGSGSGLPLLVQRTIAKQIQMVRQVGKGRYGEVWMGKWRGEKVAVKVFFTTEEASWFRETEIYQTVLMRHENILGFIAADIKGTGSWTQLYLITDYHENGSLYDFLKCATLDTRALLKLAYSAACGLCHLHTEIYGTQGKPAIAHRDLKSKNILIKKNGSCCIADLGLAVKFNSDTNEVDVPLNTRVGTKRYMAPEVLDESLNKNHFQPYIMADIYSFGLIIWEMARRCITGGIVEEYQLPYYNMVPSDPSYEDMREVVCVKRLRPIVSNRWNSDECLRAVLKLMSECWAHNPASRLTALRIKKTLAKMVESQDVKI
The target of data set [13] is DNA-dependent protein kinase catalytic subunit (Homo sapiens) (UniProt P78527). Description: Inhibition of DNAPK in human SKCO1 cells at 1 uM after 4 hrs using biotin labeled EHPFLVKGGEDLR probe by mass-spectrometric analysis relative to control. The data set is classed as cell-based.
The target of data set [14] is Mitogen-activated protein kinase kinase kinase 4 (Homo sapiens) (UniProt Q9Y6R4). The data set can be described thus: Inhibition of MAP3K4 in human SKCO1 cells at 1 uM after 4 hrs using biotin labeled DIKGANIFLTSSGLIK probe by mass-spectrometric analysis relative to control. The data set is classed as cell-based.
The target of data set [15] is Serine/threonine-protein kinase PLK1 (Homo sapiens) (UniProt P53350). The data set can be described thus: Inhibition of PLK1 in human SKCO1 cells at 1 uM after 4 hrs using biotin labeled CFEISDADTKEVFAGKIVPK probe by mass-spectrometric analysis relative to control. The data set is classed as cell-based. The method, boiled down: as §1
Data set [16] addresses Cyclin-dependent kinase 2 (Homo sapiens) (UniProt P24941). The data set can be described thus: Inhibition of CDK2 in human SKCO1 cells at 1 uM after 4 hrs using biotin labeled DLKPQNLLINTEGAIK probe by mass-spectrometric analysis relative to control. The data set is classed as cell-based.

Data on three compounds can be found in ChEMBL document CHEMBL4118021, “Studies of TAK1-centered polypharmacology with novel covalent TAK1 inhibitors” (Bioorg Med Chem, 2017).

Ribosomal protein S6 kinase alpha-1 (Homo sapiens), sequence (Q15418 whole entry, the tested form may be a part): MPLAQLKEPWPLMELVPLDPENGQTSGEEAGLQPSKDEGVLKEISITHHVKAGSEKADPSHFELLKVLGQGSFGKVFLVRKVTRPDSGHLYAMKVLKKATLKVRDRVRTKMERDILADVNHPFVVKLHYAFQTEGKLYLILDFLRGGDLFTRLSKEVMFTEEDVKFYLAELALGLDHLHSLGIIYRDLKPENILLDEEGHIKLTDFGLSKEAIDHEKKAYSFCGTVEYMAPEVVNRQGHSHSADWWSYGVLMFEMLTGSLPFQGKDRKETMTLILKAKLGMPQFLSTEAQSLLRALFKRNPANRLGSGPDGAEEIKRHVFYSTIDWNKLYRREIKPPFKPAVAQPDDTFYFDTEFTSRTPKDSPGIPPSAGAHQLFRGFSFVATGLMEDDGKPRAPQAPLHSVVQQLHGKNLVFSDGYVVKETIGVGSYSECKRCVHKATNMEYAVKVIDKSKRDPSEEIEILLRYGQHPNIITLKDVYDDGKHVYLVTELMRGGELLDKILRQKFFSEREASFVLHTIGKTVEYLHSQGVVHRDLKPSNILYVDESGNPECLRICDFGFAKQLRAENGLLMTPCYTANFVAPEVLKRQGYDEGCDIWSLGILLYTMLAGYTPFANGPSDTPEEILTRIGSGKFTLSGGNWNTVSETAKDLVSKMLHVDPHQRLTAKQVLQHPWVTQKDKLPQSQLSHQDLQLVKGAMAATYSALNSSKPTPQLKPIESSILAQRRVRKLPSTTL
Mitogen-activated protein kinase kinase kinase kinase 1 (Homo sapiens), sequence (Q92918 whole entry, looked up): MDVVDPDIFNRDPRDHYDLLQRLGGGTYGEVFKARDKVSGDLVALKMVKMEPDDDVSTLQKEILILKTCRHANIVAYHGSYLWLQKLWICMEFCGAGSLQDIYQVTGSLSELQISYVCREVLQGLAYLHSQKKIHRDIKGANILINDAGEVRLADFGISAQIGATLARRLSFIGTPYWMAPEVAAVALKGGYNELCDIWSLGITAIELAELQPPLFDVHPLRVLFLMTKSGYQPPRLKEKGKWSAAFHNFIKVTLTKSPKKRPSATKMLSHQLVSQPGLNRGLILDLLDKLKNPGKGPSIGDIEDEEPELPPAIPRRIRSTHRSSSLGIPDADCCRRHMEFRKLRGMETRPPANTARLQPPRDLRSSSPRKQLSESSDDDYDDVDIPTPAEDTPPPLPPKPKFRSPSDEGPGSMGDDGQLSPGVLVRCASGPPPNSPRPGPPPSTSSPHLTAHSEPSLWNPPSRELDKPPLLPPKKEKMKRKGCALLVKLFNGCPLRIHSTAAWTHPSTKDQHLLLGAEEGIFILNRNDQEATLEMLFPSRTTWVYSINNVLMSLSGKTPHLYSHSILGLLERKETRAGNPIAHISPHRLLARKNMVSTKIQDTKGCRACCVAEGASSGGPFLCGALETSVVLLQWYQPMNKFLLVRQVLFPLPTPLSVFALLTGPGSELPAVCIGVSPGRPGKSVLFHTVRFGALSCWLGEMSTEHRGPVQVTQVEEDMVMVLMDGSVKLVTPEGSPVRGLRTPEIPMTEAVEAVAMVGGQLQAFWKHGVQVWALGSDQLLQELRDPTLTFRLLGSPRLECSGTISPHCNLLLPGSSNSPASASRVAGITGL

`C=CC(=O)Nc1ccccc1Oc1nc(Nc2cnn(CCOC)c2)ncc1Cl`: the inhibition in data set [1] turned out to be 33.5%; in data set [2], 46.6%; in [3] it was 61.2%; in [4], 18.7%; in data set [5], 17.1%; in [6] it was 31.2%. In addition, the inhibition in [7] is 13.6%; in data set [9] it was -7.9%; in data set [10] it was 72.6%; in data set [11], 2.8%; in data set [12] it was 19.9%; in [13] it was 16.2%. Further, the inhibition was 12.9% in data set [14], 59.9% in [15] and 33.1% in data set [16]. In addition, the Activity result in data set [8] is “Non-Toxic”.
For `C=CC(=O)Nc1ccccc1Nc1nc(Nc2ccc(N3CCN(C)CC3)cc2)ncc1Cl`, the inhibition was determined as 56.2% in data set [1]; 42.1% in data set [2]; 76.3% in data set [3]; 32.7% in [4]; 46.2% in data set [5]; 90.3% in [6]. Besides, the inhibition was 77.3% in [7]; 60% in [9]; 34.9% in [10]; 16.5% in data set [11]; 28% in [12]; 0.5% in data set [13]. In addition, the inhibition in data set [14] was 63.3%; in [15], 54.6%; in data set [16], 18.7%. The Activity entry in [8] is “Toxic”.
Turning to `COc1cc(O)c2c(c1)/C=C/C[C@H](O)[C@H](O)C(=O)/C=C\C[C@H](C)OC2=O`, the inhibition in data set [1] is 54.5%; in data set [2], 46.7%; in data set [3], 66%; in data set [4], 15.4%; in data set [5], 6.2%; in data set [6], 90%. Besides, the inhibition in [7] was 67.7%; in data set [9], 89.4%; in data set [10], 77.3%; in data set [11] it was -5.1%; in data set [12], 73.1%; in data set [13], 21.7%. For the same compound, the inhibition came out at 17.8% in data set [14], 61.5% in data set [15] and 30% in data set [16]. For the same compound, the Activity entry in data set [8] is reported as “Toxic”.
